ChEMBL document CHEMBL2177013, “Synthesis and biological evaluation of tylophorine-derived dibenzoquinolines as orally active agents: exploration of the role of tylophorine e ring on biological activity” (J Med Chem, 2012)

Assays:
HepG2 = assay: Growth inhibition of human HepG2 cells; format: functional
Method in brief: (§1)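 Cells seeded per well: NUGC-3 4500, HONE-1 6000, MCF-7 6500, NCI-H460 2500, HepG2 10000, A549 5000; A549 grown in RPMI 1640 with 2 g/L NaHCO₃, 2 mM L-glutamine and 10% FBS. GI₅₀ = concentration giving 50% growth inhibition, mean of at least three experiments each in duplicate. Paclitaxel served as positive control.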

NCI-H460 = assay: Growth inhibition of human NCI-H460 cells; format: functional; method in brief: as §1
A549 = assay: Growth inhibition of human A549 cells; format: functional; method in brief: as §1
[1] = test system: Transmissible gastroenteritis virus; assay: Antiviral activity against Transmissible gastroenteritis virus infected in ST cells pre-treated 2 hrs before virus infection measured 6 hrs post virus infection by immunofluorescent assay; format: functional, organism-based; settings: Alphacoronavirus 1, ST
Method in brief: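 ST cells, with or without 2 h compound pretreatment (10 concentrations), infected with TGEV at MOI 10. Immunofluorescence with anti-spike and anti-nucleocapsid antibodies at 6 hpi. EC50 from dose–response curves, mean of at least three experiments, each in duplicate.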

[2] = Growth inhibition of human HONE1 cells; format: functional; method in brief: as §1
MCF7 = assay: Growth inhibition of human MCF7 cells; format: functional; method in brief: as §1
NUGC-3 = assay: Growth inhibition of human NUGC3 cells; format: functional; method in brief: as §1
RAW264.7 = assay: Antiinflammatory activity in mouse RAW264.7 cells assessed as inhibition of LPS-induced nitric oxide production incubated for 18 hrs by nitrate/nitrite assay; format: functional, cell-based; settings: RAW264.7, 18 h
Method in brief: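 RAW264.7 seeded 65000 cells/well, cultured 24 h, then medium replaced with complete medium containing IFNγ (20 ng/mL)/LPS (5 μg/mL) plus compound at various concentrations for 18 h; nitric oxide measured by Nitrate/Nitrite kit. EC50 as mean of at least three experiments, each in duplicate.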

[3] = Cytotoxicity against mouse RAW264.7 cells; format: cell-based
Method in brief: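 RAW264.7 cells stimulated with LPS/IFNγ and compound-treated in parallel with the NO assay; CC50 taken as concentration giving 50% inhibition of cell growth. Mean of at least three experiments, each in duplicate.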

| Structure (SMILES) | GI50 (HepG2) [µM] | GI50 (NCI-H460) [nM] | GI50 (A549) [nM] | EC50 [1] [nM] | GI50 [2] [µM] | GI50 (MCF7) [nM] | GI50 (NUGC-3) [nM] | EC50 (RAW264.7) [nM] | CC50 [3] [µM] |
| --- | --- | --- | --- | --- | --- | --- | --- | --- | --- |
| COc1cc2c3c(c4cc(OC)c(OC)cc4c2cc1OC)CN(CC(C)C)CC3 | 1.81 | 870 | 1320 | 1360 | 1.72 | 910 | 1040 | – | – |
| CC(=O)O[C@H]1C(=O)[C@@]2(C)[C@H]([C@H](OC(=O)c3ccccc3)[C@]3(O)C[C@H](OC(=O)[C@H](O)[C@@H](NC(=O)c4ccccc4)c4ccccc4)C(C)=C1C3(C)C)[C@]1(OC(C)=O)CO[C@@H]1C[C@@H]2O [PACLITAXEL] | 0.18 | 30 | 60 | – | 0.02 | 30 | 20 | – | – |
| COc1cc2c3c(c4cc(OC)c(OC)cc4c2cc1OC)C(O)CN(C(C)C)C3 (centres undefined) | 1.86 | 1070 | 1230 | 2740 | 1.71 | 1210 | 870 | 2050 | > 4 |
| COc1cc2c3c(c4cc(OC)c(OC)cc4c2cc1OC)CN(CCCNC(=O)OC(C)(C)C)CC3 | 4.15 | 2890 | 3550 | 1030 | 4.52 | 3350 | 3400 | – | – |
| COc1cc2c3c(c4cc(OC)c(OC)cc4c2cc1OC)CN(CC1OCCO1)CC3 | 41 | 18500 | 31500 | > 50000 | 22.1 | 22400 | 19100 | – | – |
| CCCN1CCc2c(c3cc(OC)ccc3c3cc(OC)c(OC)cc23)C1 | 4.48 | 3820 | 4640 | 8910 | 5.56 | 3750 | 4630 | – | – |
| CCCN1Cc2c(c3cc(OC)c(OC)c(OC)c3c3cc(OC)c(OC)cc23)C(O)C1 (centres undefined) | 0.83 | 590 | 820 | 660 | 0.82 | 590 | 490 | – | – |
| CCCN1CCc2c(c3cc(OC)c(OC)cc3c3c(OC)c(OC)c(OC)cc23)C1 | 0.86 | 490 | 790 | 770 | 0.96 | 620 | 540 | – | – |
| CCCN1CCc2c(c3cc(OC)c(OC)cc3c3cc(OC)ccc23)C1 | 0.48 | 260 | 470 | 680 | 0.77 | 420 | 430 | – | – |
| CCCCN1CCc2c(c3cc(OC)c(OC)cc3c3c(OC)c(OC)c(OC)cc23)C1 | 5.01 | 2680 | 3010 | 2920 | 4.06 | 3190 | 2540 | – | – |
| CCN1CCc2c(c3cc(OC)ccc3c3cc(OC)c(OC)cc23)C1 | 4.01 | 3390 | 4380 | 14200 | 4.87 | 3120 | 3480 | – | – |
| COc1cc2c3c(c4cc(OC)c(OC)cc4c2cc1OC)CN(CCCO)CC3 | 16.9 | 9410 | 5470 | 19300 | 16.6 | 7140 | 6630 | – | – |
| CCCN1Cc2c(c3ccc(OC)cc3c3cc(OC)c(OC)cc23)C(O)C1 (centres undefined) | 0.11 | 50 | 50 | 120 | 0.14 | 110 | 110 | – | – |
| CCCN1CCc2c(c3ccc(OC)cc3c3cc(OC)c(OC)cc23)C1 | 3.17 | 2400 | 2950 | 8680 | 3.31 | 2830 | 2940 | – | – |
| CCCN1CCc2c(c3cc(OC)ccc3c3c(OC)c(OC)ccc23)C1 | 6.29 | 3760 | 3670 | 2630 | 4.75 | 4110 | 3720 | – | – |
| CCCCCN1CCc2c(c3cc(OC)c(OC)cc3c3cc(OC)c(OC)cc23)C1 | 8.05 | 6110 | – | 6530 | 6.2 | 9510 | 7670 | – | – |
| COc1cc2c3c(c4cc(OC)c(OC)c(OC)c4c2cc1OC)CCN(C(C)C)C3 | 1.61 | 570 | 760 | 780 | 1.12 | 720 | 640 | – | – |
| CCCN1Cc2c(c3cc(OC)c(OC)cc3c3cc(OC)c(OC)cc23)C(O)C1 (centres undefined) | 1.68 | 1080 | 1190 | 670 | 1.74 | 1020 | 730 | 2200 | > 4 |
| COc1cc2c3c(c4cc(OC)c(OC)cc4c2cc1OC)CN(CCC1OCCO1)CC3 | 6.49 | 4150 | 4820 | 31900 | 6.13 | 4600 | 4950 | – | – |
| COc1cc2c3c(c4cc(OC)c(OC)cc4c2cc1OC)CN(C1C=CCCC1)CC3 (centres undefined) | 3.64 | 2300 | 1920 | 2990 | 2.53 | 2210 | 1880 | – | – |
| CCCCN1CCc2c(c3cc(OC)c(OC)cc3c3cc(OC)ccc23)C1 | 4.04 | 3510 | 2390 | 5600 | 4.77 | 4730 | 3990 | – | – |
| CCC(C)N1CCc2c(c3cc(OC)c(OC)cc3c3cc(OC)c(OC)cc23)C1 (centres undefined) | 0.51 | 450 | 530 | 730 | 1.15 | 400 | 440 | – | – |
| COc1cc2c3c(c4cc(OC)c(OC)cc4c2cc1OC)CN(CCCN)CC3 | 36.9 | 11700 | 6040 | 23400 | 21.1 | 15300 | 10300 | – | – |
| COc1cc2c3c(c4cc(OC)c(OC)cc4c2cc1OC)CN(CCCOC1CCCCO1)CC3 (centres undefined) | 14 | 7490 | 3780 | 30800 | 9.65 | 9800 | 8220 | – | – |
| CCCCN1Cc2c(c3ccc(OC)cc3c3cc(OC)c(OC)cc23)C(O)C1 (centres undefined) | 1.85 | 1480 | 1320 | 2920 | 3 | 2330 | 1860 | – | – |
| CCN1CCc2c(c3cc(OC)c(OC)cc3c3c(OC)c(OC)c(OC)cc23)C1 | 2.5 | 870 | 1410 | 1140 | 1.99 | 1180 | 1700 | – | – |
